Assay outcomes (PubChem)
NR2E3 ag-1: agonists of human NR2E3 nuclear receptor. actives 0.35% (n = 360,000). Q9Y5X4. inhibition of corepressor binding, % at 3.98 µM. CHO-S Gal4-NCOR/VP16-NR2E3 two-hybrid, luciferase;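 active = inhibition above the mean of all tested compounds plus 3 SD, cut at about 70% in these data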;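 note: 0% = DMSO with NR2E3 transfected cells and 100% = cells lacking NR2E3 construct; higher means lower luciferase signal from less NR2E3 corepressor binding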
NadD inh: NadD (S. aureus) enzyme inhibition | purified NadD enzyme, colorimetric absorbance read-out | inhibition, % at 20 µM | actives 0.78% (n = 360,000) | AID 602399; in the data active = inhibition above about 26%
bovine MsrA act: activates bovine MsrA enzyme; activation, % at 10.6 µM; purified bovine MsrA, absorbance read-out; actives 0.3% (n = 360,000); in the data active = activation above about 7.5%;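 note: 0% = vehicle and 100% = reference activator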
MsrA inh: bovine MsrA inhibition. purified bovine MsrA, absorbance read-out. inhibition, % at 15.5 µM. actives 0.75% (n = 360,000). AID 651718; in the data active = inhibition above about 4.5%;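 note: 0% = vehicle wells with enzyme and 100% = reference inhibitor wells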
GalR3 antagonist: blocks the human galanin receptor 3; AID 651719; inhibition, % at 3 µM; actives 0.44% (n = 360,000); HEK293 GalR3-CNG cAMP membrane potential fluorescence; galR3 body fused to GalR1 C-terminus; O60755;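 active = inhibition above the screen-wide average plus 3 SD, cut at about 13% in these data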;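 note: forskolin and galanin both at EC90 stimulate the cells; cAMP rise reported by CNG channel membrane potential dye signal; 0% = forskolin plus galanin with DMSO and 100% = forskolin alone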
Target sequence (O60755 1-299 limits assumed): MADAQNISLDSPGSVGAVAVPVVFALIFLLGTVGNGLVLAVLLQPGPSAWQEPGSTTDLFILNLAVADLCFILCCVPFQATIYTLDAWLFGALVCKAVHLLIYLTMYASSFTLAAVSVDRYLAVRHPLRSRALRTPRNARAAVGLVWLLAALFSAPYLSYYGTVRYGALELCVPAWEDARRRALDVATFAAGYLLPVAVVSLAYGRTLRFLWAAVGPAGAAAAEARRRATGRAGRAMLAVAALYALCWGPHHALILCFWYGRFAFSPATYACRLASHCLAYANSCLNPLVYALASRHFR
NR2E3 ag-2: NR2E3 (human) agonism | Q9Y5X4 | inhibition of corepressor binding, % at 4.78 µM | actives 0.12% (n = 320,000) | GST-NR2E3/biotin-RetCOR TR-FRET, 1536-well;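 active = percent inhibition above the cutoff of mean plus 3 SD of all tested compounds, set per screening campaign, cut at about 20% in these data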;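 note: 0% = DMSO wells and 100% = biotin wells as full block of FRET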
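Material – GST-tagged NR2E3 plus biotinylated RetCOR corepressor · Quantity – NR2E3 fusion 1.35 nM · Times – 5 h incubation at 4 °C · Medium – pH 7.5 Tris-based buffer · Technique – TR-FRET, Eu(K)-anti-GST donor, streptavidin-D2 acceptor, ex 340, em 617/671 nm · Benchmarks – high control biotin, low control 0.6% DMSO · Format – 1536-well plates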
NR2E3 ag confirm: confirmation of human NR2E3 agonists | shares compounds with NR2E3 ag-1 | CHO-S mammalian two-hybrid NR2E3-NCOR, luciferase luminescence | inhibition, % at 3.98 µM | actives 51% (n = 2,300) | AID 624378;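 active = average inhibition above a cutoff equal to the mean inhibition of all tested compounds plus one SD, cut at about 70% in these data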;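 note: 0% = DMSO in NR2E3 cells and 100% = DMSO in cells lacking NR2E3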
GAL4-VP16 luc: reduces GAL4-VP16 reporter signal in NR2E3 counterscreen. shares compounds with NR2E3 ag-1. CHO-S GAL4-VP16 luciferase reporter, luminescence. inhibition, % at 3.98 µM. actives 29% (n = 2,300);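 active = mean inhibition above a cutoff equal to the average over all tested compounds plus one standard deviation, cut at about 70% in these data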;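 note: luciferase from a UAS reporter driven by GAL4-VP16 transactivation; 0% = DMSO with VP16-transfected cells and 100% = DMSO with cells lacking VP16; higher means less reporter light so more repression of VP16 activity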
GalR3 antag conf: confirmation of human galanin receptor 3 antagonists. shares compounds with GalR3 antagonist. HEK293 GalR3 CNG cAMP biosensor, membrane potential fluorescence; galR3 fused to GalR1 carboxy tail; challenged with forskolin and galanin at EC90. inhibition, % at 3 µM. actives 59% (n = 1,600);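 active = inhibition above the primary screen's cutoff, the mean inhibition of all screened compounds plus 3 SD, cut at about 13% in these data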;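 note: 0% = forskolin plus galanin and 100% = forskolin alone with DMSO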
HEK-CNG parental: counter-screen for GalR3 antagonists: nonspecific agonists in parental HEK-CNG cells; shares compounds with GalR3 antagonist; HEK293-CNG parental cells, cAMP membrane potential fluorescence; normalised: DMSO wells 0%, forskolin wells 100%; activation, % at 3 µM; actives 10% (n = 1,600); AID 652268; in the data active = activation above about 1.3%
* hit, by the source's call; · = no result shown. Only some compounds are listed: those with a hit (about 2.5% of all), similar ones and a draw of the others.

SMILES	NR2E3 ag-1	NadD inh	bovine MsrA act	MsrA inh	GalR3 antagonist	NR2E3 ag-2	NR2E3 ag confirm	GAL4-VP16 luc	GalR3 antag conf	HEK-CNG parental
COc1cc(CSc2nnnn2-c2ccc(C)cc2)cc(OC)c1OC	98*	-5	-6	1	96*	8	94*	84*	98*	0
COc1ccc(/C=N/NC(=O)c2ccco2)cc1Cn1nc(C)cc1C	-12	4	-4	1	1	1	·	·	·	·
CCC(=O)c1ccc(OCC(O)Cn2c(C)nc3ccccc32)cc1 (stereo unspecified)	51	0	1	0	56*	2	54	38	7	0
COCC1CCCCN1C(=O)c1cc(COc2ccc3ncccc3c2)on1 (stereo unspecified)	104*	-1	-3	0	25*	6	91*	76*	93*	0
S=C1NCCc2ccc(Cl)cc2C1c1ccccc1 (stereo unspecified)	61	-10	-3	-2	-8	3	43	21	·	·
CCC(C)(C)C1CCC2(CC1)NC(CO)(CO)CO2 (stereo unspecified)	2	-3	-3	0	2	2	·	·	·	·
COc1cc(NC(=O)COc2cc(O)c3c(c2)OC(C)(C)CC3=O)cc(OC)c1OC	82*	1	-2	1	45*	-1	59	84*	102*	0
O=C(CSc1nccc(=O)[nH]1)Nc1ccc2ccccc2c1	-20	-3	-3	-1	-2	·	·	·	·	·
CCCOc1ccccc1OCC(=O)Nc1ccc(S(=O)(=O)N2CCCC2)cc1	-16	-8	7	0	0	-1	·	·	·	·
CCc1ccc2c(c1)C1(NN=C(c3cccc4ccccc34)S1)C(=O)N2 (stereo unspecified)	80*	35*	-1	1	23*	0	39	25	2	0
CCNC(=O)O/N=C(\C)c1sc(-c2ccccc2)nc1C	-35	7	-4	2	-6	-1	·	·	·	·
COc1ccc(NS(=O)(=O)c2ccc3c(c2)OCCO3)cc1OC	100*	-4	-4	1	99*	2	84*	73*	53*	0
CC(=O)c1cccc(NS(=O)(=O)c2ccc(NC(=O)N3CCCCC3)cc2)c1	68	1	-4	0	83*	-1	29	33	97*	0
O=C(Nc1ccc(OCC(F)(F)C(F)F)c(C(F)(F)F)c1)c1ccccc1O	99*	-6	-8	2	19*	3	98*	75*	16*	-1
Cc1nc(CN(C)C(=O)c2cc(COc3ccc4ncccc4c3)on2)cs1	64	-3	-3	0	68*	0	87*	78*	108*	0
Cc1nc2ccccc2n1Cc1ccc(Cl)cc1	92*	4	-1	1	87*	4	94*	83*	109*	0
N/C(Cn1cncn1)=N\NC(=O)c1ccc(Cl)cc1Cl	-30	-6	-3	2	-4	1	·	·	·	·
CN(CCOc1ccc(Cl)cc1)C(=O)c1cccc(S(=O)(=O)N2CCN(Cc3ccccc3)CC2)c1	84*	4	-3	-1	31*	·	92*	74*	84*	1
Cn1nc(CC(=O)Nc2ccc3c(c2)OCCO3)c2ccccc2c1=O	98*	2	-3	2	100*	1	92*	73*	106*	0
C/C(N)=C(/C#N)C(=O)COC(=O)c1cccc(C)c1O	-47	-5	-3	0	-1	2	·	·	·	·
Cc1cccc(NS(=O)(=O)c2cc3c4c(c2)CC(=O)N4CCC3)c1C	29	0	-8	-1	0	5	·	·	·	·
O=C(Nc1ccc(N2C(=O)C3CCCCC3C2=O)cc1Cl)c1cccs1 (stereo unspecified)	-23	-6	-2	1	-1	-2	·	·	·	·
Cc1nn(C)c(Cl)c1NC(=O)OCc1ccc(Cl)cc1Cl	67	0	-1	2	96*	2	91*	67	21*	0
Cc1cc2c(NCCc3ccccc3)ncnc2s1	56	-2	-9	0	97*	-1	90*	73*	98*	0
Cc1cc(NC(=O)Cc2ccccc2)c2ccccc2n1	64	1	0	1	13*	0	87*	69	65*	0
SMILES	NR2E3 ag-1	NadD inh	bovine MsrA act	MsrA inh	GalR3 antagonist	NR2E3 ag-2	NR2E3 ag confirm	GAL4-VP16 luc	GalR3 antag conf	HEK-CNG parental
CCN1/C(=C/c2ccc3cccc(C)c3[n+]2CC)Sc2ccccc21	86*	5	-12	-1	49*	-6	97*	85*	45*	10*
Cc1sc2ncnc(NC3CCN(Cc4ccccc4)CC3)c2c1C	75*	-6	-2	0	83*	-7	95*	80*	102*	1.2*
Cc1sc2ncnc(NCCc3ccc(S(N)(=O)=O)cc3)c2c1C	89*	-3	-5	-1	59*	2	94*	77*	109*	0
COc1ccc(CCNC(=O)C2=CCN(S(=O)(=O)c3ccc(F)cc3)CC2)cc1OC	-11	-5	-8	1	-7	2	·	·	·	·
COc1cccc(OC)c1NC(=O)Cc1nn(C)c(=O)c2ccccc12	7	-3	0	0	3	4	·	·	·	·
Cc1ccc(-c2nc3ccccc3[nH]2)cc1NC(=O)c1ccc2c(c1)OCO2	-21	2	-4	1	-1	2	·	·	·	·
Cc1ccc(NC(=O)CN2C(=O)C(=O)N(C3CCCC3)C2=O)cc1Cl	1	1	-1	0	-4	2	·	·	·	·
Clc1ccc(-c2cn3nc4c(nc3n2)CCCC4)cc1	-68	9	-5	0	-1	-1	·	·	·	·
CC(Sc1nnc(Nc2ccccc2)s1)C(=O)NC1CCCc2ccccc21 (stereo unspecified)	10	3	-3	-1	0	-1	·	·	·	·
Cc1ccc(CNC(=O)Cn2nnc(C(=O)Nc3cccc(C)c3C)c2N)cc1	-43	-4	-4	2	-9	2	·	·	·	·
